PubChem BioAssay AID651628 (The Scripps Research Institute Molecular Screening Center, 2012)
Activity calls are given as the source filed them.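 Rule for the calls: active = at least one off-target enzyme showing weaker fluorescent probe labeling in any proteome panel; inactive = no off-target enzyme affected in any panel.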

Each compound was assayed on Membrane Proteome (assay: proteome-wide probe labelling blockade by competitive ABPP – cell lysate, gel-based fluorescence, soluble and membrane fractions, selectivity assay for PAD4 inhibitor project, late-stage follow-up (AID 651628)). Details: MCF7 proteome, CA-Rh gel-based ABPP, anti-target count, at 50 µM, hits give high values.
How it was run: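 Material: MCF7 cell proteome, soluble or membrane fraction | Medium: DPBS | Doses: Compound at 10 or 50 µM | Schedule: Compound 1 h, probe 1 h, 25 °C | Measured by: SDS-PAGE separation with in-gel fluorescence scanning of labelled bands | Control set: DMSO-only reference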

Number of anti-targets, active:
COC1=C(Br)C(=O)c2ncccc2C1=O > 5
COC1=CC(=O)c2nc(C#N)ccc2C1=O > 5
O=C1C(O)=C(O)C(=O)c2ncccc21 > 5
COC1=C(Br)C(=O)c2nc(-c3ccccn3)ccc2C1=O > 5
O=C1C=C(Br)C(=O)c2ncccc21 > 5
COC(=O)c1cccc(-c2ccc3c(n2)C(=O)C(Br)=CC3=O)n1 > 5
COC1=C(I)C(=O)c2nc(C#N)ccc2C1=O > 5

Number of anti-targets, inactive:
COC(=O)c1nc(C(=O)OC)c(NC(C)=O)c(-c2ccccc2Br)c1C 0
NC1=CC(=O)c2ccc(-c3cccc(C(=O)O)n3)nc2C1=O 0
COC1=C(N)C(=O)c2nc(-c3nc(C(=O)O)c(C)c(-c4ccc(OC)c(OC)c4O)c3N)ccc2C1=O 0
COC(=O)c1cccc(-c2ccc3c(n2)C(=O)C(N)=CC3=O)n1 0
NC1=CC(=O)c2cccnc2C1=O 0
NC1=CC(=O)c2ccc(-c3ccccn3)nc2C1=O 0
COC1=C(N)C(=O)c2ncccc2C1=O 0
